Results from publication PMC3966939 (Stroke; a journal of cerebral circulation, 2014).

Experiments:
[1] = test system: PAI-1; test: Immunohistochemistry: PAI-1 immunoreactive vessels; type: in vivo, rat; settings: treatment 4h after MCAO, 24h; double immunostaining
Method in brief: (§1)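 Embolic-MCAO male Wistar rats were treated 4 h after stroke onset with one of three regimens: IV tPA (10 mg/kg) alone, tPA plus peptide (0.8 mg/kg/day, IA then SC pump), or saline (n=4–6). Rats were killed 24 h after treatment began. Frozen 8 μm coronal sections (bregma −0.4 to −1.4 mm) were immunostained, and immunoreactive vessels in ischemic brain were counted. One-way ANOVA with Hochberg adjustment was used.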

[2] = test system: rat model of embolic middle cerebral artery occlusion (MCAO); test: MRI measurement of ischemic lesion; type: in vivo; settings: treatment started 4h after MCAO; MRI at 1, 72 and 144 h after MCAO; n=10/group
Method in brief: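 Rats received IV tPA (10 mg/kg) alone or tPA plus peptide, starting 4 h after embolic MCAO. Imaging was done on a 7 T scanner with T2-weighted and diffusion-weighted images at 1, 72 and 144 h. Ischemic area was taken from the T2 map using a threshold of two SD above the contralateral hemisphere. Groups were compared by one-way ANOVA.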

[3] = test system: rat model of embolic middle cerebral artery occlusion (MCAO); test: Incidence of gross hemorrhage on H&E stained coronal sections; type: in vivo; settings: treatment started 4h after MCAO; H&E sections 7 days after MCAO
Method in brief: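 In embolic-MCAO male Wistar rats, treatment began 1 or 4 h after occlusion. The peptide was given at 0.8 mg/kg/day (IA for 2 h, then SC pump for 3 days), with or without IV tPA 10 mg/kg at 4 h. Rats were killed at day 7. Seven H&E coronal sections per animal were scored for blood visible to the unaided eye, expressed as group percentage. Fisher exact test was applied.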

[4] = test system: TGF-β1; test: Immunohistochemistry: TGF-β1 immunoreactive vessels; type: in vivo, rat; settings: treatment 4h after MCAO, 24h; compared to the saline treatment
Method in brief: as §1

[5] = test system: NF-κB (p65); test: Immunohistochemistry: p65 immunoreactive vessels; type: in vivo, rat; settings: treatment 4h after MCAO, 24h; ipsilateral hemisphere
Method in brief: as §1

[6] = test system: p-Smad2/3; test: Immunohistochemistry: p-Smads2/3 immunoreactive vessels; type: in vivo, rat; settings: treatment 4h after MCAO, 24h; compared to the saline treatment
Method in brief: as §1

tissue plasminogen activator [tPA]
PAI-1 immunoreactive vessel density [1]: further increased | ischemic lesion by MRI (T2) [2]: increased over 144h | incidence of gross hemorrhage [3]: 38% | density of TGF-β1 immunoreactive vessels [4]: failed to reduce the densities | p65 immunoreactive vessels [5]: augmented | density of p-Smads2/3 immunoreactive vessels [6]: failed to reduce the densities
